Data published in ChEMBL document CHEMBL4145455, “Design, synthesis and evaluation of novel phenyl propionamide derivatives as non-nucleoside hepatitis B virus inhibitors” (Eur J Med Chem, 2018).

Tests used:
[1] = Cytotoxicity against human HepG2(2.2.15) cells assessed as reduction in cell viability after 72 hrs by MTT assay; format: cell-based
Method in brief: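 Confluent HepG2 2.2.15 cells exposed to graded compound concentrations for 72 h alongside untreated controls on each plate; viability by MTT uptake, absorbance 490 nm relative to untreated cells; CC50 = concentration killing 50% of cells. Three replicates.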

Hepatitis B virus [2] = assay: Antiviral activity against HBV infected in human HepG2(2.2.15) cells assessed as inhibition of viral DNA replication at 20 uM after 6 days by RT-PCR method relative to control; format: functional; conditions: HepG2 2.2.15, 144 h
Method in brief: (§1)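 HepG2 2.2.15 cells (stable HBV genome; DMEM, 10% FBS, G418 0.38 mg/mL) seeded 2×10^5/well, recovered 24 h, then compound in assay medium (single 20 or 4 μM, or dose series for IC50), medium changed every 2 days; after 6 days HBV DNA extracted and quantified by real-time PCR. Mean ± SD, ≥3 independent experiments in duplicate.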

Hepatitis B virus [3] = assay: Antiviral activity against HBV infected in human HepG2(2.2.15) cells assessed as inhibition of viral DNA replication after 6 days by RT-PCR method; format: functional, organism-based; conditions: HepG2 2.2.15, 144 h; method in brief: as §1
[4] = Selectivity index, ratio of CC50 for human HepG2(2.2.15) cells to IC50 for antiviral activity against HBV infected in human HepG2(2.2.15) cells assessed as inhibition of viral DNA replication; format: toxicity, cell-based; conditions: read-out: Ratio CC50/IC50
Method in brief: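 SI calculated as CC50 (72 h MTT, HepG2 2.2.15) divided by IC50 for inhibition of HBV DNA replication measured by real-time PCR.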

[5] = Selectivity index, ratio of CC50 for human HepG2(2.2.15) cells to IC50 for antiviral activity against lamivudine/entecavir resistant HBV harboring reverse transcriptase L180M/M204V/T184L mutant infected in human HepG2(2.2.15) cells; format: toxicity, cell-based; conditions: read-out: Ratio CC50/IC50
Method in brief: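 SI = CC50/IC50. CC50 comes from HepG2 2.2.15 cells grown to confluence and treated for 72 h, with MTT absorbance at 490 nm relative to untreated cells, in triplicate. IC50 comes from mutant-plasmid-transfected HepG2 cells treated for 72 h, with HBV DNA measured by real-time PCR.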

Hepatitis B virus [6] = assay: Antiviral activity against lamivudine/entecavir resistant HBV harboring reverse transcriptase L180M/M204V/T184L mutant infected in human […] after 72 hrs by RT-PCR method; format: functional, organism-based
Method in brief: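 HepG2 cells (2×10^5 per well) were plated, incubated overnight, then transiently transfected for 24 h with a plasmid carrying the full HBV genome with rtL180M + rtM204V + rtT184L. Medium was discarded, cells washed with PBS, then treated across a dose range in fresh medium for 72 h. Intracellular HBV DNA replicative intermediate was quantified by real-time PCR. IC50 is 50% inhibition of DNA replication.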

[7] = biological target: T1, Protein P (Duck hepatitis B virus (strain Germany/DHBV-3) (DHBV)) (UniProt P0C691); assay: (§2) Inhibition of DHBV reverse transcriptase polymerase activity expressed in reticulocyte system assessed as reduction in elongation of viral minus strand DNA in presence of [alpha32P]DNA
T1 sequence (whole entry): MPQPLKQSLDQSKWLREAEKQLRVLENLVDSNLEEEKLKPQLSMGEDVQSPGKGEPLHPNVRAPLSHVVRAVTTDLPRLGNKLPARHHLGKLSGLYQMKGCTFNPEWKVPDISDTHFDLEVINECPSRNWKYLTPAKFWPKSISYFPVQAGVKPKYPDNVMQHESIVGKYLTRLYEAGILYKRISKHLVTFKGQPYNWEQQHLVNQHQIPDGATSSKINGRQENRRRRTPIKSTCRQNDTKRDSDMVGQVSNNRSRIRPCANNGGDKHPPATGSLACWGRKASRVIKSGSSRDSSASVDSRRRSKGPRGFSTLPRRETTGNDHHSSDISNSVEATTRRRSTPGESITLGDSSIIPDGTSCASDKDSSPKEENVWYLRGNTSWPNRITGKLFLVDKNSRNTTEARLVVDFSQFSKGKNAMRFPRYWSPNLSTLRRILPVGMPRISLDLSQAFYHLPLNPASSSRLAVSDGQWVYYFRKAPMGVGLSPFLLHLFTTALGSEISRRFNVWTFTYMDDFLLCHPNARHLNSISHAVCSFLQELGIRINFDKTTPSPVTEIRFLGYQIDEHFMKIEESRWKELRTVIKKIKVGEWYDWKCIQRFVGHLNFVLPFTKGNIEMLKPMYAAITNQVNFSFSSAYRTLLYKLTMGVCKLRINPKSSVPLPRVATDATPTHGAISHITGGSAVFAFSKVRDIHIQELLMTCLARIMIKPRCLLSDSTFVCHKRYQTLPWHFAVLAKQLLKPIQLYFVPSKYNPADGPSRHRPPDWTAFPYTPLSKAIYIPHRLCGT
Method in brief: (§3)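 DHBV polymerase expressed in vitro in reticulocyte lysate; reverse transcriptase activity followed as [α32P]-dNTP incorporation into viral minus-strand DNA, with or without increasing inhibitor concentrations.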

Protein P = biological target: T2, Protein P (Duck hepatitis B virus (strain Germany/DHBV-3) (DHBV), UniProt P0C691); assay: as §2; method in brief: as §3
T2 sequence (P0C691 whole entry): T1 sequence (whole entry)

Hepatitis B virus [8] = assay: Antiviral activity against lamivudine/entecavir resistant HBV harboring reverse transcriptase L180M/M204V/T184L mutant infected in human […] cells assessed as inhibition of viral DNA replication at 1 uM after 72 hrs by RT-PCR method relative to control; format: functional
Method in brief: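 HepG2 cells (not 2.2.15) were transiently transfected for 24 h with a plasmid carrying the rtL180M + rtM204V + rtT184L mutant HBV genome, alongside wild-type. After a PBS wash, cells received a single concentration (1, 10 or 100 µM) in fresh medium for 72 h. HBV DNA replicative intermediate was measured by real-time PCR and compared with the wild-type group.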

Hepatitis B virus [9] = assay: Antiviral activity against HBV infected in human […] cells assessed as inhibition of viral DNA replication at 1 uM after 72 hrs by RT-PCR method relative to control; format: functional
Method in brief: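 HepG2 cells (2×10^5/well) transfected overnight-plated, 24 h with plasmid carrying wild-type or rtL180M+rtM204V+rtT184L resistant HBV; after PBS wash, fresh medium with lamivudine 100 μM, entecavir 10 μM, or test compounds 1 μM (one at 10 μM) for 72 h; replicative intermediate HBV DNA measured by real-time PCR.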

Hepatitis B virus [10] = assay: Antiviral activity against HBV infected in human HepG2(2.2.15) cells assessed as inhibition of intracellular viral pregenomic RNA expression at 1 uM after 6 days by TRIzol reagent based RT-PCR method relative to control; format: functional; conditions: HepG2 2.2.15, 144 h
Method in brief: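 HepG2 2.2.15 cells at 6×10^5 per well treated 6 days at 1 μM; total cellular RNA extracted and intracellular HBV pgRNA quantified by real-time PCR.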

Hepatitis B virus [11] = assay: Antiviral activity against HBV infected in human HepG2(2.2.15) cells assessed as inhibition of viral DNA replication at 4 uM after 6 days by RT-PCR method relative to control; format: functional; conditions: HepG2 2.2.15, 144 h; method in brief: as §1

IC50 (Hepatitis B virus [3]) [µM]	Compound	CC50 at 72 h [1] [µM]	inhibition at 20 µM (Hepatitis B virus [2]) [%]	selectivity ratio [4]	further results
	N#Cc1ccc(/C=C(/NC(=O)c2ccccc2)C(=O)N[C@H](CO)Cc2ccccc2)cc1	> 100	10.2		
7.26	O=C(N[C@H](CO)Cc1ccccc1)/C(NC(=O)c1ccccc1)=C(/Br)c1ccccc1Br	> 100	76.6	> 13.8	
5.5	N#Cc1ccc(/C(Br)=C(/NC(=O)c2ccccc2)C(=O)N[C@H](CO)Cc2ccccc2)cc1	> 100	75.1	18.2	
1.88	O=C(N[C@H](CO)Cc1ccccc1)/C(NC(=O)c1ccccc1)=C(/Br)c1ccccc1Cl	66.7	80.2	35.5	
	O=C(N[C@H](CO)Cc1ccccc1)/C(=C\c1ccc(O)cc1)NC(=O)c1ccccc1	> 100	24.9		
	CCN(CC)C(=O)[C@H](Cc1ccc(OCCN(C)C)cc1)NC(=O)c1ccccc1	> 100	17.5		
4.45	O=C(N[C@H](CO)Cc1ccccc1)/C(NC(=O)c1ccccc1)=C(/Br)c1ccc(Br)cc1	> 100	73.1	> 22.5	
	Cc1cccc(/C=C(/NC(=O)c2ccccc2)C(=O)N[C@H](CO)Cc2ccccc2)c1	> 100	15.8		
	O=C(N[C@H](CO)Cc1ccccc1)/C(=C\c1ccccc1Br)NC(=O)c1ccccc1	> 100	26.2		
	O=C(N[C@@H](Cc1ccccc1)C(=O)N1CCCCC1)c1ccccc1	> 100	42.3		
	CN(C)CCOc1ccc(C[C@H](NC(=O)c2ccccc2)C(=O)N2CCCC2)cc1	> 100	47.6		

Compound	IC50 (Hepatitis B virus [3]) [µM]	CC50 at 72 h [1] [µM]	inhibition at 20 µM (Hepatitis B virus [2]) [%]	selectivity ratio [4]	further results
Cc1cccc(/C(Br)=C(/NC(=O)c2ccccc2)C(=O)N[C@H](CO)Cc2ccccc2)c1	0.46	> 100	87.6	> 217	selectivity ratio [5]: > 130; IC50 (Hepatitis B virus [6]): 0.77 µM; inhibition [7]: Dose-dependent effect; EC50 (Protein P): 34.2 µM; inhibition at 1 µM (Hepatitis B virus [8]): 65.9%; inhibition at 1 µM (Hepatitis B virus [9]): 61.4%; inhibition at 1 µM (Hepatitis B virus [10]): 49.4%
CN(C)CCOc1ccc(/C(Br)=C(/NC(=O)c2ccccc2)C(=O)N[C@H](CO)Cc2ccccc2)cc1	0.14	21.4 to 28.7		153	selectivity ratio [5]: 89.7; IC50 (Hepatitis B virus [6]): 0.32 µM; inhibition at 1 µM (Hepatitis B virus [8]): 80.1%; inhibition at 1 µM (Hepatitis B virus [9]): 79.6%; inhibition at 4 µM (Hepatitis B virus [11]): 99.5%
